Source: ChEMBL document CHEMBL1137724, “2-Azetidinone derivatives: design, synthesis and evaluation of cholesterol absorption inhibitors” (2009)

How the values were obtained:
Hamster [1] = experiment: Hypocholesterolemic effect in high cholesterol-fed hamster assessed as increase in HDL-cholesterol at 50 mg/kg, po for 7 days; assay type: functional, Cricetinae
In short: (§1)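 Blood was collected at sacrifice on the last dosing day for lipid analysis. Plasma total cholesterol and HDL-C were measured by a commercial kit using a modified cholesterol oxidase method.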

Hamster [2] = experiment: Hypocholesterolemic effect in high cholesterol-fed hamster assessed as reduction in plasma total cholesterol at 50 mg/kg, po for 7 days; assay type: functional, Cricetinae; design: scale not given: the % may be the effect or the level left; in short: as §1

SMILES | Activity (Hamster [1]) | Activity (Hamster [2]) | Activity (Hamster [1]; 50 mg/kg) | Activity (Hamster [2]; 50 mg/kg)
COc1ccc(N2C(=O)[C@H](CCC(O)(c3ccc(F)cc3)c3ccc(F)cc3)[C@H]2c2cc3c(cc2Br)OCO3)cc1 | 31.8% | 19.8% | – | –
COc1ccc([C@@H]2[C@@H](CCC(=O)Nc3ccc(C)cc3)C(=O)N2c2ccc(OC)cc2)cc1 | – | – | 21.7% | 28.1%
COc1ccc([C@@H]2[C@@H](CCC(O)(c3ccccc3)c3ccccc3)C(=O)N2c2ccccc2C)cc1 | 14.5% | 34.8% | – | –
Cc1ccccc1N1C(=O)[C@H](CCC(O)(c2ccc(F)cc2)c2ccc(F)cc2)[C@H]1c1ccc2c(c1)OCO2 | 24.8% | 10.4% | – | –
COc1ccc([C@@H]2[C@@H](CCC(=O)Nc3ccc(C)cc3)C(=O)N2c2ccccc2)cc1 | – | – | 22.1% | –
COc1ccc([C@@H]2[C@@H](CCC(=O)Nc3ccc(Cl)cc3)C(=O)N2c2ccc(C)cc2)cc1 | 13.7% | 31.6% | – | –
COc1ccc([C@@H]2[C@@H](CCC(=O)Nc3ccc(C)cc3)C(=O)N2c2ccc(OC)cc2)cc1 (relative stereo) | – | – | 12.4% | 20.9%
COc1ccc([C@H]2[C@H](CCC(=O)Nc3ccc(Cl)cc3)C(=O)N2c2ccc(C)cc2)cc1 (relative stereo) | 17.8% | 26.3% | – | –
COc1ccc([C@@H]2[C@@H](CCC(O)(c3ccccc3)c3ccccc3)C(=O)N2c2ccc(F)cc2)cc1 (relative stereo) | 35% | 16.3% | – | –
COc1ccc([C@@H]2[C@@H](CCC(=O)Nc3ccc(Cl)cc3)C(=O)N2c2ccc(OC)cc2)cc1 (relative stereo) | 20.1% | 16.3% | – | –
COc1ccc([C@@H]2[C@@H](CCC(O)(c3ccc(F)cc3)c3ccc(F)cc3)C(=O)N2c2ccc(Br)cc2)cc1 (relative stereo) | 32.9% | 11.2% | – | –
COc1ccc([C@@H]2[C@@H](CCC(=O)Nc3ccc(C)cc3)C(=O)N2c2ccccc2)cc1 (relative stereo) | – | – | 13.9% | –
COc1ccc([C@@H]2[C@@H](CCC(=O)Nc3ccc(C)cc3)C(=O)N2c2ccc(C)cc2)cc1 (relative stereo) | 23.9% | 18.7% | – | –
O=C1[C@H](CCC(O)(c2ccccc2)c2ccccc2)[C@@H](c2ccc3c(c2)OCO3)N1c1ccc(Cl)cc1 (relative stereo) | 11.4% | 28.7% | – | –
O=C1[C@H](CC[C@H](O)c2ccc(F)cc2)[C@@H](c2ccc(O)cc2)N1c1ccc(F)cc1 [EZETIMIBE] | 37.3% | 48.7% | – | –
